The results in this text go back to ChEMBL document CHEMBL1123005, “1-Azacycloalkyl-1,4-benzodiazepin-2-ones with antianxiety-antidepressant actions” (J Med Chem, 1985).

Active and inactive are the calls of the source. The calls are words filed in the database; no cut-off is given here.

Assay [1] relates to Mus musculus. Description: Effective dose against pentylenetetrazole intoxicity in mice administered through subcutaneous route;NE= no effect at 10 mg/kg. The class given is functional, organism-based. Details: dose 10 mg/kg.
For assay [2], the target named is GABA-A receptor; anion channel (Rattus norvegicus) (UniProt O09028+P15431+P18506+P18508+P19969+P20236+P23574+P23576+P28471+P28473+P30191+P62813+P63079+P63138+Q91ZM7+Q9ES14). Nature of the assay: Binding constant was determined by displacing potential to [3H]-diazepam binding in cerebral cortex homogenates of rat. The format is tissue-based. The method, boiled down:
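Wistar rat cerebral cortex homogenate incubated with compound and 2 nM [3H]diazepam at 0 °C for 60 min. Bound label trapped on glass filters and counted by scintillation. Ki = IC50/(1 + L/Kd).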

In assay [3] the test system is Mus musculus. Description: Effective dose against tetrabenazine induced ptosis in mice administered subcutaneously. The class given is functional. The note with it: sc. The method, boiled down:
(§1)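 Male DS mice, 20-27 g, groups of five. Compound given po or sc in saline or gum arabic at 0.1 mL/10 g. Tetrabenazine 50 mg/kg sc given 1, 4 or 24 h later. Ptosis scored 1-4 at 1 h after TBZ, with ridit transformation. Dose for 50% prevention by regression.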

The test system of assay [4] is Mus musculus. Description: Percent inhibition against tetrabenazine induced ptosis in mice administered orally at 50 mg/kg. The format is functional. The note with it: route oral. The method, boiled down:
as §1

The subject of assay [5] is Mus musculus. Nature of the assay: Effective dose against pentylenetetrazole intoxicity in mice administered orally. The class given is functional.
Assay [6] has as its system Mus musculus. Nature of the assay: Effective dose against tetrabenazine induced ptosis in mice administered orally. The class given is functional. In a few lines: as §1
In assay [7] the test system is Rattus norvegicus. Description: Effective dose was evaluated by their anticonflict effect in rats when administered through oral route. The class given is functional. The method, boiled down: (§2)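 Wistar rats in groups of 5-8, Geller-Seifter conflict procedure. Rats trained to lever-press for food on a variable-interval 60-s schedule. Oral dosing. A dose counted positive when shocks exceeded 12 or shock ratio exceeded 4 over four consecutive tone periods. ED50 with 95% limits by probit.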

Assay [8] deals with Mus musculus. Description: Effective dose against pentylenetetrazole intoxicity in mice administered through subcutaneous route. The format is functional. The note with it: sc.
Assay [9] deals with Mus musculus. Nature of the assay: Effective dose against pentylenetetrazole intoxicity in mice administered orally; NE= no effect at 50 mg/kg. The format is functional, organism-based. Details: dose 50 mg/kg.
The subject of assay [10] is Mus musculus. Description: Effective dose against pentylenetetrazole intoxicity in mice administered through subcutaneous route; NE= no effect at 10 mg/kg. The format is functional, organism-based. Details: dose 10 mg/kg.
For assay [11], the system named is Mus musculus. Nature of the assay: Percent inhibition against tetrabenazine induced ptosis in mice administered orally at 100 mg/kg. The format is functional. The note with it: route oral. In a few lines: as §1
Assay [12] concerns Mus musculus. Nature of the assay: Effective dose against pentylenetetrazole intoxicity in mice administered through subcutaneous route; NE = no effect at dose 10 mg/kg. The class given is functional, organism-based. Also on record: dose 10 mg/kg.
In assay [13] the test system is Mus musculus. Nature of the assay: Percent inhibition against tetrabenazine induced ptosis in mice administered subcutaneously at 50 mg/kg. The class given is functional. The note with it: sc, route subcutaneous. In a few lines: as §1
The subject of assay [14] is Mus musculus. Description: Effective dose against pentylenetetrazole intoxicity in mice administered through subcutaneous route; NE = no effect at 10 mg/kg. The class given is functional, organism-based. Details: dose 10 mg/kg.
The subject of assay [15] is Mus musculus. Nature of the assay: Effective dose against pentylenetetrazole intoxicity in mice administered orally; NE = no effect at 50 mg/kg. The class given is functional, organism-based. Details: dose 50 mg/kg.
Assay [16] relates to Rattus norvegicus. Description: Effective dose against anticonflict effect in rats when administered through oral route. The format is functional. In a few lines: as §2
The species entered for assay [17] is Rattus norvegicus. Description: Inhibitory activity against uptake of [3H]norepinephrine into rat brain synaptosomes. The format is functional. In a few lines: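 P2 synaptosomes from male Wistar rat cerebral cortex incubated with [3H]norepinephrine at 37 °C for 20 min, with compound at 5-6 concentrations. Stopped by Krebs-Henseleit dilution and glass-fibre filtration, then scintillation counting. IC50 taken as the concentration giving 50% uptake inhibition.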

Assay [18] deals with Mus musculus. Nature of the assay: Effective dose against tetrabenazine induced ptosis in mice administered subcutaneously; NE= no effect at 50 mg/kg. The format is functional, organism-based. Details: dose 50 mg/kg. The method, boiled down:
as §1

The test system of assay [19] is Mus musculus. Nature of the assay: Effective dose against pentylenetetrazole intoxicity in mice administered through subcutaneous route;NE = no effect at 20 mg/kg. Also on record: dose 20 mg/kg. The class given is functional, organism-based.
Setting [20] is: Mus musculus, po, read-out: ED50.

On to `CN1CCC(N2C(=O)CN=C(c3ccccc3F)c3cc(N(C)C)ccc32)CC1`, for which the ED50 result in the assay on Mus musculus [1] was “inactive”. Also, the K2 in assay [2] came out at 8.3 µM. Besides, in the assay on Mus musculus [3], the ED50 was determined as 0.7 mg/kg.
On to `O=C1CN=C(c2ccccc2F)c2cc(Cl)ccc2N1C1CCN(Cc2ccccc2)C1` (stereo not drawn), for which, in the assay with Mus musculus [4], testing at 50 mg/kg gave an inhibition in vivo of 58%. Moreover, the K2 in assay [2] stood at 0.27 µM. Further, the ED50 in the assay on Mus musculus [5] (setting [20]) came to 1.52 mg/kg.
As to `CN1CCC(N2C(=O)CN=C(c3ccccc3F)c3cc(Br)ccc32)CC1`, the ED50 in the assay with Mus musculus [6] (setting [20]) was found to be 3.85 mg/kg; in the assay on Rattus norvegicus [7] it was 1.23 mg/kg; in the assay with Mus musculus [8], 0.79 mg/kg; in the assay with Mus musculus [5] (setting [20]) it was 1.61 mg/kg; with Mus musculus [3], 2.45 mg/kg. For the same molecule, the K2 in assay [2] was found to be 0.049 µM.
In assay [2], `CN1CCC(N2C(=O)CN=C(c3ccccc3F)c3ccc(F)cc32)CC1` gave a K2 of 0.44 µM. Besides, the ED50 entry in the assay on Mus musculus [9] and in the assay with Mus musculus [10] was “inactive” each time. In the assay on Mus musculus [3], this molecule yielded an ED50 of 0.94 mg/kg.
The molecule `CN1CCC(N2C(=O)CN=C(c3ccccc3Cl)c3cc(Cl)ccc32)C1` (stereo not drawn) returned an inhibition in vivo at 100 mg/kg with Mus musculus [11] of 61%. Also, the K2 in assay [2] turned out to be 0.05 µM. The 50% effective dose (ED50) in the assay with Mus musculus [5] (setting [20]) was found to be 5.78 mg/kg.
`CC(=O)N1CCC(N2C(=O)CN=C(c3ccccc3)c3ccccc32)CC1` yielded a K2 in [2] of 1.5 µM. In addition, the ED50 result in the assay with Mus musculus [12] is “inactive”. The molecule further had a 50% effective dose (ED50) in the assay on Mus musculus [3] of 3.25 mg/kg.
In the assay with Mus musculus [11], `CN1CCCC(N2C(=O)CN=C(c3ccccc3Cl)c3cc(Cl)ccc32)C1` (stereo not drawn) showed an inhibition in vivo at 100 mg/kg of 21%. Besides, the K2 in assay [2] amounted to 0.016 µM. Besides, in the assay with Mus musculus [5] (setting [20]), the 50% effective dose (ED50) came to 12 mg/kg.
On to `CCOC(=O)N1CCC(N2C(=O)CN=C(c3ccccc3Cl)c3cc(Cl)ccc32)CC1`, for which the inhibition in vivo at 50 mg/kg with Mus musculus [13] turned out to be 16%. This molecule also returned a K2 in assay [2] of 0.02 µM. Also, the ED50 in the assay with Mus musculus [5] (setting [20]) came to 1.95 mg/kg.
For the molecule `CN1CCC(N2C(=O)CN=C(c3ccccc3F)c3cc(Cl)ccc32)CC1`, the 50% effective dose (ED50) in the assay on Mus musculus [6] amounted to 1.12 mg/kg; in the assay on Mus musculus [6] (setting [20]), 2.13 mg/kg; with Rattus norvegicus [7], 3.67 mg/kg; in the assay with Mus musculus [8], 0.71 mg/kg; with Mus musculus [5], 5.28 mg/kg; with Mus musculus [5] (setting [20]), 2.7 mg/kg. Also, in the assay on Mus musculus [3], the median effective dose (ED50) was determined as 1.3 mg/kg.
For `Cc1ccc2c(c1)C(c1ccccc1F)=NCC(=O)N2C1CCN(C)CC1`, in the assay on Mus musculus [14], the ED50 result was “inactive”. Besides, the K2 in assay [2] came to 0.26 µM. In the assay with Mus musculus [3], this molecule showed an ED50 of 0.84 mg/kg.
`O=C1CN=C(c2ccccc2F)c2ccccc2N1C1CCNCC1`: the ED50 entry in the assay with Mus musculus [14] and in the assay on Mus musculus [15] was “inactive” each time. Besides, the K2 in assay [2] was 0.15 µM. The 50% effect level in the assay on Mus musculus [3] (ED50) was put at a dose of 0.07 mg/kg.
In the case of `O=C1CN=C(c2ccccc2F)c2cc(Br)ccc2N1C1CCNCC1`, the median effective dose (ED50) in the assay with Mus musculus [6] (setting [20]) is 5.37 mg/kg; in the assay on Rattus norvegicus [16], 4.54 mg/kg; in the assay on Mus musculus [5] (setting [20]), 2.7 mg/kg. The same molecule returned a K2 in [2] of 0.033 µM. The half-inhibitory concentration (IC50) in the assay listed under Rattus norvegicus [17] was determined as 288 nM.
With `O=C1CN=C(c2ccccc2)c2cc(Br)ccc2N1C1CCNCC1`, the median effective dose (ED50) with Mus musculus [6] (setting [20]) came out at 0.76 mg/kg; in the assay on Mus musculus [5] (setting [20]), 38.8 mg/kg. For the same molecule, in assay [2], the K2 came to 0.57 µM. For the same molecule, inhibition in the assay filed under Rattus norvegicus [17] was half-maximal at 402 nM (IC50).
On to `CN1CCC(N2C(=O)CN=C(c3ccccc3F)c3cc(Cl)ccc32)C1` (stereo not drawn), for which the values for the ED50 in the assay with Mus musculus [6] (setting [20]) and in the assay with Mus musculus [5] (setting [20]) were 3.69 mg/kg and 1.1 mg/kg, respectively. Moreover, the K2 in assay [2] was 0.2 µM.
The corresponding values for `CN1CCC(N2C(=O)C(O)N=C(c3ccccc3F)c3cc(Cl)ccc32)CC1` (stereo not drawn) are 9.79 mg/kg, 2.41 mg/kg and 0.074 µM.
As to `CN(C)CCCN1c2ccccc2CCc2ccccc21` [IMIPRAMINE], the figures for the ED50 with Mus musculus [6] (setting [20]) and with Mus musculus [3] were 2.14 mg/kg and 0.8 mg/kg, respectively. In addition, it took 85 nM to reach half-maximal inhibition in the assay filed under Rattus norvegicus [17] (IC50).
Take `CN1CCC(N2C(=O)CN=C(c3ccccc3F)c3ccc(C(F)(F)F)cc32)CC1`: in assay [2], the K2 was determined as 17 µM. Besides, the ED50 entry in the assay with Mus musculus [18] and in the assay with Mus musculus [19] was “inactive” each time.

A word on the ED50: it is the dose that gives a 50% effect, or the effect in half of the subjects. As a reminder, the inhibition in vivo is the percentage by which the read-out fell short of the control. A high value points to strong suppression. By IC50 is commonly meant the midpoint of a concentration-inhibition curve. The low end stands for higher potency, the high end for lower potency.
